# High-throughput results as filed in PubChem BioAssay.
# eIF4H inh – inhibitors of RNA binding by human eIF4H | Q15056 | eIF4H fluorescence polarization binding assay | inhibition, % at 35 µM | hit rate 0.94% among 290,000;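 note: calls also rest on retests at 20 µM and on dose response follow-up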
# DNA FID counter – displaces DNA intercalator in HCV helicase counter-screen | hit rate 0.17% among 290,000 | DNA fluorescent intercalator displacement, fluorescence | AID 1845 | inhibition, % at 7.9 µM; in the data active = inhibition above about 37%;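 note: 0% = vehicle and 100% = reference compound; higher means more ethidium bromide displaced from hairpin DNA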
# PABP polyA inh – blocks human PABP binding to poly(A) RNA. fluorescence polarization. AID 2014. hit rate 1% among 290,000. inhibition, % at 35 µM. P11940;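 note: calls also rest on retests at 20 µM and on dose response follow-up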
# NS3 helicase inh – HCV NS3 helicase inhibition. inhibition, % at 10.9 µM. NS3 helicase DNA unwinding, Cy5 molecular beacon fluorescence. hit rate 0.56% among 290,000;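 active = inhibition above the mean of all tested compounds plus 3 SD, set per campaign, cut at about 35% in these data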;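 note: 0% = DMSO wells and 100% = thioflavine S control wells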
#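 Compound dosing – single dose, 10.9 µM nominal final, DMSO 0.8% final · System – NS3 helicase fragment of HCV · Buffer or medium – MOPS pH 6.5, MgCl2, DTT, Tween20, BSA · Signal – Cy5 beacon fluorescence read at start and 1 h · Also added – annealed dual-labelled DNA beacon duplex, ATP-started · Schedule – 1 h at 25 °C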
# MLLE-PAM2 inh – blocks PAM2 peptide binding to the PABP1 MLLE domain; GST-MLLE / FITC-PAM2 fluorescence polarization; inhibition, % at 20 µM; hit rate 0.36% among 360,000; in the data active = inhibition above about 35%, passing the limit was not always enough;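 note: plate controls were DMSO wells with GST-MLLE for no effect and wells lacking GST-MLLE protein for full effect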
# HCV core dimer – HCV core protein dimerization inhibition; TR-FRET GST/Flag-core106 dimerization, 1536-well; inhibition, % at 5 µM; AID 1899; hit rate 0.33% among 300,000;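 active = inhibition above the mean of all tested compounds plus 3 SD, set per screening campaign, cut at about 45% in these data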
#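 Assay system: Tagged HCV core106 pair (GST and Flag) | Buffer or medium: KF-containing HEPES buffer, pH 7.45, DTT, CHAPS, BSA | Also added: Eu donor and XL665 acceptor anti-tag antibodies | Dosing: One concentration, 5 µM, in 0.5% DMSO | Timing: 4 h at 22.5 °C | Technique: TR-FRET 671 and 617 nm emission | Repeats: Singlicate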
# * marks the source's active call; other numbers are inactive results; ? = inconclusive; / = not tested or not shown. This is a sample that favours compounds with a hit; in the whole collection about 2% have one here. Unless noted, the rule behind the calls is not given here.
SMILES,eIF4H inh,DNA FID counter,PABP polyA inh,NS3 helicase inh,MLLE-PAM2 inh,HCV core dimer
CCOC(=O)c1c(-c2ccccc2)csc1NC(=O)C1CCCO1 (centres undefined),-2,-6,5,-1,39*,3
COc1ccc2[nH]cc(CCNC(=O)COc3cc(C)cc4oc(=O)cc(C)c34)c2c1,-13,-34,4,-6,3,2
Cc1ccc(/C=C2\SC(N3CCN(C(c4ccccc4)c4ccccc4)CC3)=NC2=O)o1,53,-19,-7,13,-9,60*
CC(C)(CCC(=S)N1CCOCC1)C1CCCCC1,-2,-24,19,-4,42*,-1
O=C(/C=C/c1cn(-c2ccccc2)nc1-c1cccnc1)c1ccco1,10,-19,-8,-7,5,62*
Cc1cc2oc(=O)cc(CN3CCCC3)c2cc1C,/,/,/,/,-7,/
COc1ccc(C2Nc3cccc4cccc(c34)N2)cc1Br,62*,-7,44,19,-4,3
CC(C)(C)c1ccc(S(=O)(=O)NC(=O)C2(C)CCN2C(=O)c2cccc3ccccc23)cc1 (centres undefined),/,/,/,/,15,/
CCOC(=O)C1=CN(CC)S(=O)(=O)NC1c1cccc(OC)c1 (centres undefined),/,/,/,/,13,/
CCOc1cc2nc(-c3ccc(OC)c(OC)c3)nc(NCCCN3CCOCC3)c2cc1OC,-3,43*,24,6,-8,-1
CC1(OC(=O)c2ccc(Cl)nc2)C(=O)C=C2C=C3CCCN3C=C2C1=O (centres undefined),101*,/,62*,/,-3,13
CCC1(CC)NC(=O)N(CC(=O)Nc2cccc3ccccc23)C1=O,/,/,/,/,0,/
O=C(c1ccccc1)c1c2c(cc3sc4ccccc4[n+]13)-c1cccc3cccc-2c13,?,53*,1,-77,133,0
COc1ccc(CCNC(=O)CSc2ccc(-c3ccco3)nn2)cc1OC,4,-9,23,-9,9,-1
O=Cc1ccc(OC(=O)c2cc(Cl)nc3ccccc23)cc1,-4,3,6,-5,36*,-2
COCCCn1c(SCC(=O)N2CCc3ccccc32)nnc1-c1ccoc1C,/,-24,/,0,-12,55*
Cc1ccc2nc(NC(=O)c3ccc(N4C(=O)CCC4=O)cc3)sc2c1,18,11,12,2,1,48*
CC(C)OC(=O)CC(=O)CSc1nc(-c2ccc(F)cc2)cc(-c2ccccc2)c1C#N,88*,-4,19*,8,20,-9
Cc1ccc(NC2=CC(=O)CC(C)(C)C2)c(N)c1,82*,-6,79*,10,6,-1
Cc1cc2ccccc2n1CCNC(=O)C1CCCC1,?,-12,75*,-28,24,-6
CC(=O)Nc1ccc(C(=O)N2CCCCC2c2cc(C(=O)NCc3ccc(F)cc3)no2)cc1 (centres undefined),/,/,/,/,7,/
Cc1ccc(/C=C2/SC(=S)N(C3CCCCC3)C2=O)o1,5,-22,-7,27,-22,68*
CCCNC(=O)c1cn(CC)c2cc(N3CCN(C)CC3)c(F)cc2c1=O,-2,16,-3,2,4,-4
CC(/C=C1\SC(=S)N(NC(=O)c2ccc(C)cc2)C1=O)=C\c1ccccc1,-7,3,0,9,-37,67*
COc1ccc(-n2c(SCC(=O)Nc3ccccc3)nnc2-c2ccc(NS(=O)(=O)c3ccc(C)cc3)cc2)cc1,-15,1,0,-5,-38,52*
SMILES,eIF4H inh,DNA FID counter,PABP polyA inh,NS3 helicase inh,MLLE-PAM2 inh,HCV core dimer
CC1CCc2c(sc(NC(=O)COC(=O)c3ccc(NC(=O)CC#N)cc3)c2C#N)C1 (centres undefined),/,/,/,/,-20,18
COc1ccccc1C(=O)NC(CCSC)C(=O)OCC(=O)N1CCCC1=O (centres undefined),/,/,/,/,0,/
O=C(c1ccc(Cl)cc1)N1CCC(C(=O)N2CCCc3ccccc32)CC1,-9,-38,-9,2,13,-3
C[C@@H]1[C@@H](Sc2ccccc2)CC(=O)O[C@@H]1c1ccc(-c2ccccc2)cc1,/,/,/,/,44*,1
Cc1ccc(SC2CC(=O)N(c3ccc4c(c3)OCCO4)C2=O)cc1 (centres undefined),-8,-17,4,0,42*,-1
CCCc1nc2c([nH]1)c(=O)n(C)c(=O)n2C,0,-1,-5,5,3,-4
Cc1no[n+]([O-])c1COc1ccc(/C=C2\NC(=S)NC2=O)cc1,56*,-8,50*,4,/,16
Cc1cc(C=O)c(C)n1-c1cccc(C(=O)O)c1,80*,-2,56,-4,-2,0
COc1ccc(OCCSc2nc3ccccc3n2CCC(=O)O)cc1,-5,-37,7,2,-4,-2
N/C(Cc1cccc2ccccc12)=N\OC(=O)Cc1cccs1,27,-3,10,-4,-5,-2
CCCCN(CC(O)COc1cccc(C)c1)CC(O)COc1cccc(C)c1 (centres undefined),7,15,2,-54,8,-2
COc1cc(S(=O)(=O)N2CCN(Cc3ccc4c(c3)OCO4)CC2)ccc1NC(C)=O,/,/,/,/,-61,/
CC1CN(C(=S)c2cccc([N+](=O)[O-])c2)CC(C)O1 (centres undefined),-1,2,-1,0,39*,-3
CCCCC(=O)Nc1cc(N(C)C)nc2ccccc12,-13,24,-5,-7,8,-5
CC(NC(=O)c1ccc(OC2CCN(Cc3ccccn3)CC2)cc1)c1nccs1 (centres undefined),-2,-4,7,-1,1,-3
O=C(/C=C\c1ccc2c(c1)OCO2)Nc1c2c(nn1-c1ccc(Cl)cc1)CSC2,-4,-6,-3,0,0,47*
CCN(CC)S(=O)(=O)c1cccc(NC(=O)COC(=O)c2cc(C)oc2C)c1,-1,-16,0,-2,-18,4
CCn1c2ccccc2c2cc(/C(C)=N/O)ccc21,1,-3,-4,-3,-6,4
CCOc1cc(CNCCCN2CCOCC2)cc(Br)c1OCc1ccccc1Cl,-2,40*,-5,-89,-10,-5
Cn1c(SCC(=O)NC(=O)NCc2ccco2)nnc1-c1ccccc1,92*,-10,37*,7,0,57*
CC(C)(C)CC(=O)Nc1ccc(-c2nnc3n2CCCCC3)cc1,78*,-34,62*,11,3,2
O=C(NCCCc1ccc(F)cc1)C1CCC(=O)N(CCCN2CCCC2=O)C1 (centres undefined),-12,-14,1,17,-1,-13
COc1cccc(C(=O)NCc2ccc3[nH]c(C)cc3c2)c1,6,-12,5,-23,38*,14
Cc1sc(NC(=O)c2sc3nc4c(C)cccc4cc3c2N)c(C#N)c1C,32,7,35,28,-8,47*
O=[N+]([O-])c1ccc(S(=O)(=O)Nc2nnc(C(F)(F)F)s2)cc1,2,-14,10,17,0,4
